# Results taken from ChEMBL document CHEMBL1153722, “Design, synthesis, and characterization of peptide-based rab geranylgeranyl transferase inhibitors” (J Med Chem, 2009).
# Peptide text beside a SMILES is read from it. * marks the point of attachment. Hydrocinnamoyl = O=C(CCc1ccccc1)*; Undecanoyl = CCCCCCCCCCC(=O)*; NHOH = ON*
# Species: Rattus norvegicus
# Assay: Inhibition of rat recombinant Rab geranylgeranyltransferase at 100 uM in presence of canine Rab7 and rat REP1 NBD-FPP based continuous fluorimetric assay
# In short: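 Continuous fluorometric assay in 96/384-well format: 3 μM Rab7, 3 μM REP1, 9 μM NBD-FPP and 400 nM RabGGTase, with or without inhibitor. […] IC50 was calculated from three independent measurements.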
row,Structure (SMILES),inhibition
1,CC#CCOC(=O)[C@H](Cc1ccccc1)NC(=O)[C@H](Cc1ccccc1)NC(=O)[C@H](CC(C)C)NC(=O)/C=C/c1ccccc1,61%
2,C[C@@H](NC(=O)CCc1ccccc1)C(=O)N[C@@H](Cc1ccccc1)C(=O)N[C@@H](CCC(N)=O)C(=O)O,111%
3,CON(C)C(=O)[C@H](CCC(N)=O)NC(=O)[C@H](Cc1ccccc1)NC(=O)[C@@H](NC(=O)C(Br)C(Br)c1ccccc1)[C@@H](C)O (some centres undefined),102%
4,O=C(N[C@@H](Cc1c[nH]cn1)C(=O)N[C@@H](Cc1ccc(O)cc1)C(=O)N[C@@H](Cc1ccccc1)C(=O)O)OCc1ccc(OCc2ccccc2)cc1,53%
5,C[C@@H](O)[C@H](NC(=O)/C=C/c1ccccc1)C(=O)N[C@@H](Cc1ccccc1)C(=O)N[C@@H](CCC(N)=O)C(=O)Nc1cccc(Br)n1,83%
6,O=C(CNC(=O)c1coc(-c2ccccc2)n1)NCC(=O)N[C@@H](Cc1cn(C(c2ccccc2)(c2ccccc2)c2ccccc2)cn1)C(=O)Nc1ccc(F)cc1F,6%
7,CC(C)CCNC(=O)[C@H](Cc1ccccc1)NC(=O)[C@H](CC(C)C)NC(=O)[C@@H]1CCCN1C(=O)/C=C/c1ccccc1,104%
8,COC(=O)COC(=O)[C@H](Cc1ccccc1)N(C)C(=O)[C@H](Cc1ccc(OC)cc1)N(C)C(=O)[C@@H](Cc1ccc(O)cc1)NC(=O)CCc1ccccc1,88%
9,O=C(N[C@@H](Cc1ccc(O)cc1)C(=O)N[C@@H](Cc1ccc(O)cc1)C(=O)N[C@@H](Cc1ccc(O)cc1)C(=O)Nc1ccc(F)cc1F)c1ccc(F)cc1F,97%
10,C[C@@H](O)[C@H](NC(=O)C(Br)C(Br)c1ccccc1)C(=O)N[C@@H](Cc1ccccc1)C(=O)N[C@@H](CCC(N)=O)C(=O)Nc1nccs1 (some centres undefined),93%
11,COC(=O)[C@H](Cc1ccc(O)cc1)NC(=O)CNC(=O)[C@H](C)NC(=O)/C=C/c1ccc(F)cc1,79%
12,O=C(N[C@@H](Cc1ccc(O)cc1)C(=O)N[C@@H](Cc1ccc(O)cc1)C(=O)N[C@@H](Cc1ccc(O)cc1)C(=O)OCCCn1ccnc1)c1ccc(F)cc1F,96%
13,O=C(N[C@H](Cc1cnc[nH]1)C(=O)N[C@@H](Cc1ccc(O)cc1)C(=O)N[C@@H](Cc1ccccc1)C(=O)O)OCc1ccc(OCc2ccccc2)cc1,47%

# More lines, now with the values ahead:
row,inhibition,Structure (SMILES)
1,87%,CCCCCCCCCCCOc1ccc(C(=O)N[C@@H](Cc2c[nH]cn2)C(=O)N[C@@H](Cc2ccc(O)cc2)C(=O)N[C@@H](Cc2ccccc2)C(=O)N2CCOCC2)cc1
2,97%,CC(C)C[C@H](NC(=O)[C@H](CO)NC(=O)[C@H](Cc1ccccc1)NC(=O)CCc1ccccc1)C(=O)OCCCl
3,83%,CCCCCCCCCCCCCCCC(=O)N[C@@H](Cc1ccc(O)cc1)C(=O)N[C@@H](Cc1ccc(O)cc1)C(=O)N[C@@H](Cc1ccc(O)cc1)C(=O)Nc1nccs1
4,96%,O=C(CNC(=O)c1coc(-c2ccccc2)n1)N[C@@H](Cc1c[nH]cn1)C(=O)N[C@@H](Cc1c[nH]cn1)C(=O)O
5,61%,CCCCCCCCCCC(=O)N[C@@H](Cc1c[nH]cn1)C(=O)N[C@@H](Cc1c[nH]cn1)C(=O)N[C@@H](CO)C(=O)Nc1ccccn1
6,124%,CCCCCCCCCCCC(=O)N[C@@H](Cc1c[nH]cn1)C(=O)N[C@@H](Cc1c[nH]cn1)C(=O)N[C@@H](Cc1ccc(O)cc1)C(=O)NCCCn1ccnc1
7,106%,NC(=O)CC[C@H](NC(=O)[C@H](Cc1ccccc1)NC(=O)[C@H](CO)NC(=O)CCc1ccccc1)C(N)=O (Hydrocinnamoyl-Ser-Phe-Gln-NH2)
8,101%,COc1ccc(NC(=O)[C@H](CCC(N)=O)NC(=O)[C@H](Cc2ccccc2)NC(=O)[C@H](CO)NC(=O)CCc2ccccc2)cc1
9,78%,CCCCCCCCCCC(=O)N[C@@H](Cc1c[nH]cn1)C(=O)N[C@@H](Cc1c[nH]cn1)C(=O)N[C@@H](CO)C(=O)NO (Undecanoyl-His-His-Ser-{NHOH})
10,75%,CCCCCCCCCCC(=O)N[C@@H](Cc1c[nH]cn1)C(=O)N[C@@H](Cc1c[nH]cn1)C(=O)N[C@@H](CO)C(=O)NCCCCN
11,98%,NCCCC[C@H](NC(=O)CCc1ccccc1)C(=O)N[C@@H](Cc1c[nH]cn1)C(=O)N[C@@H](CO)C(=O)NC1CCCCC1
